# From ChEMBL document CHEMBL5678810
# Active and inactive are the calls of the source. No cut-off for these calls is given here.
# Tests used:
# [1] = target: Serine/threonine-protein kinase TAO2 (Homo sapiens) (UniProt Q9UL54); test: Inhibition of TAO2 Lys2 labeling site in human PC-3 cell lysate at 10 uM by KiNativ profiling analysis relative to control; assay type: subcellular
# [2] = target: Fibroblast growth factor receptor 3 (Homo sapiens) (UniProt P22607); test: Inhibition of T7 bacteriophage fused human FGFR3 at 10 uM by KINOMEscan analysis relative to control; values are per cent of control
# [3] = target: Serine/threonine-protein kinase TAO2 (Homo sapiens) (UniProt Q9UL54); test: Inhibition of T7 bacteriophage fused human TAOK2 at 10 uM by KINOMEscan analysis relative to control
# [4] = target: Serine/threonine-protein kinase Nek2 (Homo sapiens) (UniProt P51955); test: Inhibition of T7 bacteriophage fused human NEK2 at 10 uM by KINOMEscan analysis relative to control
# [5] = target: Phosphatidylinositol 4-phosphate 3-kinase C2 domain-containing subunit beta (Homo sapiens) (UniProt O00750); test: Inhibition of T7 bacteriophage fused human PIK3C2B at 10 uM by KINOMEscan analysis relative to control
# [6] = tested on: Receptor-type tyrosine-protein kinase FLT3 (Homo sapiens), P36888 [N841I]; test: Inhibition of T7 bacteriophage fused human FLT3 N841I mutant at 10 uM by KINOMEscan analysis relative to control; values are per cent of control
# [7] = target: Maternal embryonic leucine zipper kinase (Homo sapiens) (UniProt Q14680); test: Inhibition of T7 bacteriophage fused human MELK at 10 uM by KINOMEscan analysis relative to control
# Maternal embryonic leucine zipper kinase (Homo sapiens), sequence (Q14680 whole entry, looked up, the tested form may be a part): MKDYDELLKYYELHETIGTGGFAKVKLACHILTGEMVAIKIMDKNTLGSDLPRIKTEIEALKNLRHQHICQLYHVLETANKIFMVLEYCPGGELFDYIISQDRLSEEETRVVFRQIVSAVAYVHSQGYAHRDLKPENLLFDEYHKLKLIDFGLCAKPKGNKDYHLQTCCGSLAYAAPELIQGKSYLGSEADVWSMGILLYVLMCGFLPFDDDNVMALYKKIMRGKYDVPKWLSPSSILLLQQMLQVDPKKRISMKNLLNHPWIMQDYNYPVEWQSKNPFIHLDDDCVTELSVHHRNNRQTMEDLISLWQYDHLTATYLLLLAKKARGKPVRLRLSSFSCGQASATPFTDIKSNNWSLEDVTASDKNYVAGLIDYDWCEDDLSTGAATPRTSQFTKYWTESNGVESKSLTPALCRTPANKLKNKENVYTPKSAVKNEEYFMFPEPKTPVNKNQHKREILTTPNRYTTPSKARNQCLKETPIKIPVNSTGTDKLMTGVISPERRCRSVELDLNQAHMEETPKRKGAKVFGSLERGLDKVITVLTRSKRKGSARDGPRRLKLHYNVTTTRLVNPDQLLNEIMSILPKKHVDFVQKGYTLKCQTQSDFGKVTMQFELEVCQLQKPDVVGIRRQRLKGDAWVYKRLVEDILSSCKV
# [8] = target: Serine/threonine-protein kinase MRCK beta (Homo sapiens) (UniProt Q9Y5S2); test: Inhibition of T7 bacteriophage fused human MRCKB at 10 uM by KINOMEscan analysis relative to control
# [9] = target: Mitogen-activated protein kinase kinase kinase 13 (Homo sapiens) (UniProt O43283); test: Inhibition of T7 bacteriophage fused human LZK at 10 uM by KINOMEscan analysis relative to control
# [10] = target: Aurora kinase A (Homo sapiens) (UniProt O14965); test: Inhibition of T7 bacteriophage fused human AURKA at 10 uM by KINOMEscan analysis relative to control
# Aurora kinase A (Homo sapiens), sequence (O14965 whole entry, the tested form may be a part): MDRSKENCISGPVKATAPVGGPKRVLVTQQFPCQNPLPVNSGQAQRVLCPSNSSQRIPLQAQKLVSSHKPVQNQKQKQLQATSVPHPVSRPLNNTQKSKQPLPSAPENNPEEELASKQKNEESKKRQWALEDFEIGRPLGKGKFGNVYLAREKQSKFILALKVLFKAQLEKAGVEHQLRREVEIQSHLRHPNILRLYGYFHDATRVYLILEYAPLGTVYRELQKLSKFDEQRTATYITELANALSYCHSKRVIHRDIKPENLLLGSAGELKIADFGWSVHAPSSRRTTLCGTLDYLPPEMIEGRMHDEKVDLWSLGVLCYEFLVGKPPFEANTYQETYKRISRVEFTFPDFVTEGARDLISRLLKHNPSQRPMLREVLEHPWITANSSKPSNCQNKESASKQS
# [11] = target: Mitogen-activated protein kinase 3 (Homo sapiens) (UniProt P27361); test: Inhibition of T7 bacteriophage fused human ERK1 at 10 uM by KINOMEscan analysis relative to control
# [12] = target: Receptor tyrosine-protein kinase erbB-4 (Homo sapiens) (UniProt Q15303); test: Inhibition of T7 bacteriophage fused human ERBB4 at 10 uM by KINOMEscan analysis relative to control
# [13] = target: Eukaryotic translation initiation factor 2-alpha kinase 1 (Homo sapiens) (UniProt Q9BQI3); test: Inhibition of T7 bacteriophage fused human EIF2AK1 at 10 uM by KINOMEscan analysis relative to control
# Eukaryotic translation initiation factor 2-alpha kinase 1 (Homo sapiens), sequence (Q9BQI3 whole entry, the tested form may be a part): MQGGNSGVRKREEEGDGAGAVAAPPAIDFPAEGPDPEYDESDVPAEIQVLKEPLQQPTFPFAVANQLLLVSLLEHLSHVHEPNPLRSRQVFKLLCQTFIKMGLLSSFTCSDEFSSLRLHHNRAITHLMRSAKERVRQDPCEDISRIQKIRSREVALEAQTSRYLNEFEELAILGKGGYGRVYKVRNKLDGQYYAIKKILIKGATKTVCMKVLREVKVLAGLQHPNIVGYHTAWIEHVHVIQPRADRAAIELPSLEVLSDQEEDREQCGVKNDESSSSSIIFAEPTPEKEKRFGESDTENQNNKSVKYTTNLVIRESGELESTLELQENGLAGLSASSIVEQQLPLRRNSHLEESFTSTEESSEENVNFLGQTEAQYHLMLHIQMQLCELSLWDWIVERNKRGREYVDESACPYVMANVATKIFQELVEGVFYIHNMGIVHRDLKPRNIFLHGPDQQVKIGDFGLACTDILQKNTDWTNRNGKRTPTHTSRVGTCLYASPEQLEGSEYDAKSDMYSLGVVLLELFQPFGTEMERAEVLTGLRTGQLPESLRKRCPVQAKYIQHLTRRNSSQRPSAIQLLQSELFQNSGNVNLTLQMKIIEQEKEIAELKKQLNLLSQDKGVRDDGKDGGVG
# [14] = target: Dual specificity protein kinase CLK3 (Homo sapiens) (UniProt P49761); test: Inhibition of T7 bacteriophage fused human CLK3 at 10 uM by KINOMEscan analysis relative to control
# [15] = target: Mitogen-activated protein kinase kinase kinase 6 (Homo sapiens) (UniProt O95382); test: Inhibition of T7 bacteriophage fused human ASK2 at 10 uM by KINOMEscan analysis relative to control
# [16] = tested on: Phosphatidylinositol 4,5-bisphosphate 3-kinase catalytic subunit alpha isoform (Homo sapiens), P42336 [C420R]; test: Inhibition of T7 bacteriophage fused human PIK3CA C420R mutant at 10 uM by KINOMEscan analysis relative to control
# [17] = target: Phosphatidylinositol 4,5-bisphosphate 3-kinase catalytic subunit beta isoform (Homo sapiens) (UniProt P42338); test: Inhibition of T7 bacteriophage fused human PIK3CB at 10 uM by KINOMEscan analysis relative to control
# [18] = target: Homeodomain-interacting protein kinase 4 (Homo sapiens) (UniProt Q8NE63); test: Inhibition of T7 bacteriophage fused human HIPK4 at 10 uM by KINOMEscan analysis relative to control
# Homeodomain-interacting protein kinase 4 (Homo sapiens), sequence (Q8NE63 whole entry, the tested form may be a part): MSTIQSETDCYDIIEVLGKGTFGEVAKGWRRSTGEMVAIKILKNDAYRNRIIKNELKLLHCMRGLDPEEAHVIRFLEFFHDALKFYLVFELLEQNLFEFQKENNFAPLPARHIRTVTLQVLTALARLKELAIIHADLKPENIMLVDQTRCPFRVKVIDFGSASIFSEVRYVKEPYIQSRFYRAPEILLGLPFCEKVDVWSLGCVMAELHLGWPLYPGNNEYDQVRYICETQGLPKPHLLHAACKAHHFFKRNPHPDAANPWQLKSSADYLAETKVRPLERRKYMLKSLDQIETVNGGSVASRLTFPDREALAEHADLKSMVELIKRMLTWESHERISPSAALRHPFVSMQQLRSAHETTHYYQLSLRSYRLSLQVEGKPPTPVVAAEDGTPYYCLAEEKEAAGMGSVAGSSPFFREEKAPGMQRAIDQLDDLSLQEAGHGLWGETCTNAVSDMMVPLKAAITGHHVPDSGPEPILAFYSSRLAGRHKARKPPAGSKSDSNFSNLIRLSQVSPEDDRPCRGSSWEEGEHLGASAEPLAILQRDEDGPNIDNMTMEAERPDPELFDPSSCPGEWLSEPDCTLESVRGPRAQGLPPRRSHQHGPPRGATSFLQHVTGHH
# [19] = target: Discoidin domain-containing receptor 2 (Homo sapiens) (UniProt Q16832); test: Inhibition of T7 bacteriophage fused human DDR2 at 10 uM by KINOMEscan analysis relative to control
# Discoidin domain-containing receptor 2 (Homo sapiens), sequence (Q16832 whole entry, the tested form may be a part): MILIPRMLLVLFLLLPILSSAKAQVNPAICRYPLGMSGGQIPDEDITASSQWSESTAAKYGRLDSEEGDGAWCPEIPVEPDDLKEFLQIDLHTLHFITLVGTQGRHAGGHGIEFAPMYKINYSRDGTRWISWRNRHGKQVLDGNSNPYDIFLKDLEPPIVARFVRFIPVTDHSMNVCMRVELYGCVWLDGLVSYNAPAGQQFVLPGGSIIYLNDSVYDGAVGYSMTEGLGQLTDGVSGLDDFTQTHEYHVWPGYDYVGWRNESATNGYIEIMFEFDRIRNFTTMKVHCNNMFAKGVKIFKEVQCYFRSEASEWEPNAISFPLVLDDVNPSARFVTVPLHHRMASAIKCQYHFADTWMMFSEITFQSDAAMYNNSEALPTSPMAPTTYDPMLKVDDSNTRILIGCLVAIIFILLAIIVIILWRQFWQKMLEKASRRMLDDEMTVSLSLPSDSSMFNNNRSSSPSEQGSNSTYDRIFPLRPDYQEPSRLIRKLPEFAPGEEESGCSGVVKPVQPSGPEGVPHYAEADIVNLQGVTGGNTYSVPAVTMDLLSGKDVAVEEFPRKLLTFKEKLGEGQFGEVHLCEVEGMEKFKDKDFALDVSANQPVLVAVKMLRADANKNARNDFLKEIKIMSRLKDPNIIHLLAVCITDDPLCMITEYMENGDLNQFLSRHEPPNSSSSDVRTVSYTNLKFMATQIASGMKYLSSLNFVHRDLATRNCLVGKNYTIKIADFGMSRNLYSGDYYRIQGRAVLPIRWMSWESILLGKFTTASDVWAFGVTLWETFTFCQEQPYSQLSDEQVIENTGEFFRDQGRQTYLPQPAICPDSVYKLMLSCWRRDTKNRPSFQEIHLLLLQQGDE
# [20] = target: Calcium/calmodulin-dependent protein kinase type II subunit gamma (Homo sapiens) (UniProt Q13555); test: Inhibition of T7 bacteriophage fused human CAMK2G at 10 uM by KINOMEscan analysis relative to control
# [21] = tested on: Epidermal growth factor receptor (Homo sapiens), P00533 [G719C]; test: Inhibition of T7 bacteriophage fused human EGFR G719C mutant at 10 uM by KINOMEscan analysis relative to control
# [22] = target: Protein kinase C iota type (Homo sapiens) (UniProt P41743); test: Inhibition of T7 bacteriophage fused human PRKCI at 10 uM by KINOMEscan analysis relative to control
# [23] = target: Serine/threonine-protein kinase DCLK3 (Homo sapiens) (UniProt Q9C098); test: Inhibition of T7 bacteriophage fused human DCAMKL3 at 10 uM by KINOMEscan analysis relative to control; values are per cent of control
# Serine/threonine-protein kinase DCLK3 (Homo sapiens), sequence (Q9C098 whole entry, the tested form may be a part, canonical isoform): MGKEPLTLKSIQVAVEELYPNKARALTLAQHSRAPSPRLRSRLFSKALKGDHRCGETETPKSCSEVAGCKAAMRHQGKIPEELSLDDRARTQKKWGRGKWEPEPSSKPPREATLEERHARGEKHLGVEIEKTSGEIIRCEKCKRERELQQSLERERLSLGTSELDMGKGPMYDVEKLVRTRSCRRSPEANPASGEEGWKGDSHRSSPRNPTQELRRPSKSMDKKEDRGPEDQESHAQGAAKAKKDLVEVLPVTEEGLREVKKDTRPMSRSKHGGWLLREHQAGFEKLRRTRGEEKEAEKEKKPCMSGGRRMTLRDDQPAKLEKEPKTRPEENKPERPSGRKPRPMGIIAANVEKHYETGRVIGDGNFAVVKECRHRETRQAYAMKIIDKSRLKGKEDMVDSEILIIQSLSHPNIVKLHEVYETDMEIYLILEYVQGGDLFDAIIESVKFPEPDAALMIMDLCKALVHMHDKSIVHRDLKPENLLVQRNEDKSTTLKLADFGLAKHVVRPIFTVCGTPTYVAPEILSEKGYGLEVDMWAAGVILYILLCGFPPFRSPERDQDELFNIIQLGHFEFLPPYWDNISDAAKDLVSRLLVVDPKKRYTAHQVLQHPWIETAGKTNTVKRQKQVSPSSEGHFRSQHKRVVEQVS
# [24] = target: Phosphatidylinositol 4,5-bisphosphate 3-kinase catalytic subunit alpha isoform (Homo sapiens) (UniProt P42336); test: Inhibition of T7 bacteriophage fused human PIK3CA at 10 uM by KINOMEscan analysis relative to control
# [25] = target: Megakaryocyte-associated tyrosine-protein kinase (Homo sapiens) (UniProt P42679); test: Inhibition of T7 bacteriophage fused human CTK at 10 uM by KINOMEscan analysis relative to control
# [26] = tested on: Epidermal growth factor receptor (Homo sapiens), P00533 [UNDEFINED MUTATION]; test: Inhibition of T7 bacteriophage fused human EGFR S752-I759del mutant at 10 uM by KINOMEscan analysis relative to control; values are per cent of control
# [27] = target: Serine/threonine-protein kinase PAK 1 (Homo sapiens) (UniProt Q13153); test: Inhibition of T7 bacteriophage fused human PAK1 at 10 uM by KINOMEscan analysis relative to control
# [28] = target: Interferon-induced, double-stranded RNA-activated protein kinase (Homo sapiens) (UniProt P19525); test: Inhibition of T7 bacteriophage fused human PRKR at 10 uM by KINOMEscan analysis relative to control
# [29] = tested on: Leucine-rich repeat serine/threonine-protein kinase 2 (Homo sapiens), Q5S007 [A2016T]; test: Inhibition of drug-resistant GFP-tagged LRRK2 A2016T mutant phosphorylation at Ser910 residue (unknown origin) transfected in HEK293 cells upto 3 uM incubated for 90 mins by immunoblot analysis; assay type: cell-based
# In short: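 HEK293 cells stably expressing GFP-LRRK2 variants, grown in DMEM with 10% FBS, 2 mM glutamine and penicillin/streptomycin. Compound added from DMSO stock (final DMSO ≤1%) at increasing concentrations for 90 min, DMSO control. Cells were PBS-washed and lysed in Triton X-100 lysis buffer. Lysates were run on 8% SDS-PAGE and immunoblotted with rabbit monoclonals against pSer910, pSer935 and total LRRK2.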
# Serine/threonine-protein kinase TAO2 (Homo sapiens), sequence (Q9UL54 whole entry, the tested form may be a part): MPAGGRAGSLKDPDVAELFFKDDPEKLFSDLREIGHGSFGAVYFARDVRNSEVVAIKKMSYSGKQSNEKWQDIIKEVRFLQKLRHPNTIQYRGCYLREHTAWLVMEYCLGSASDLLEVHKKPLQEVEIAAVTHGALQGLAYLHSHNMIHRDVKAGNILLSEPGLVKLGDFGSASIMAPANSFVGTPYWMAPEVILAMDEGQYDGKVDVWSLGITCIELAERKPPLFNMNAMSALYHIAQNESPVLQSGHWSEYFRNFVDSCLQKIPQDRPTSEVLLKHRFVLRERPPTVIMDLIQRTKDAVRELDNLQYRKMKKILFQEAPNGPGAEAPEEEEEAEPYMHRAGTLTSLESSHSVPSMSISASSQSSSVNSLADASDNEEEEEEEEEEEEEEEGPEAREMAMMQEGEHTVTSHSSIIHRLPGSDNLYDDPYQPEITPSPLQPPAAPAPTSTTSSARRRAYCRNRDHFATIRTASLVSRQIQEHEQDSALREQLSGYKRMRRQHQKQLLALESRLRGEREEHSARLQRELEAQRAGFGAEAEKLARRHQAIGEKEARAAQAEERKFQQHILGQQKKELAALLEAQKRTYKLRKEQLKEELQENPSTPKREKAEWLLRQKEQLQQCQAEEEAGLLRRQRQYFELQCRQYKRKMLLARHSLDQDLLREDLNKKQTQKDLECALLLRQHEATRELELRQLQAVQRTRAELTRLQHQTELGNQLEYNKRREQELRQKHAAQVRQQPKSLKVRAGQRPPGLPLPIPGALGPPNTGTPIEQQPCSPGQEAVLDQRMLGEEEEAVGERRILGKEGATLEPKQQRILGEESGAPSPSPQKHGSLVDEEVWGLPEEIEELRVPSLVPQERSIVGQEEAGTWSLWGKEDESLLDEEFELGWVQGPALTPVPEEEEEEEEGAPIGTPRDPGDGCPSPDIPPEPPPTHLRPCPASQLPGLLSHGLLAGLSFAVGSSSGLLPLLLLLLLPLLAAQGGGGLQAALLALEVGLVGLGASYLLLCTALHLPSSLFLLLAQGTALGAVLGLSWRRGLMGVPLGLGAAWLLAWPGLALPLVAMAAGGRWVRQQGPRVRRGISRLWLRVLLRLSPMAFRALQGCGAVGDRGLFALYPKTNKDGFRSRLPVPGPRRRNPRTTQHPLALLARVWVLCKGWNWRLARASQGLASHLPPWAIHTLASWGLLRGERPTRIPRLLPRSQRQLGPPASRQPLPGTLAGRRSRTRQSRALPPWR
compound,measurement,setting,value
COc1cc(C(=O)N2CCC(N3CCN(C)CC3)CC2)ccc1Nc1ncc2c(n1)N(C1CCCC1)c1ccccc1C(=O)N2C,inhibition,[1],0.3%
COc1cc(N2CCC(N3CCN(C)CC3)CC2)ccc1Nc1ncc2c(n1)N(C)c1ccccc1C(=O)N2C,residual activity,[2],80%
same,inhibition,[3],65%
same,inhibition,[4],100%
same,inhibition,[5],100%
same,residual activity,[6],73%
same,inhibition,[7],100%
same,inhibition,[8],100%
same,inhibition,[9],100%
same,inhibition,[10],1.2%
same,inhibition,[11],100%
same,inhibition,[12],100%
same,inhibition,[13],100%
same,inhibition,[14],95%
same,inhibition,[15],100%
same,inhibition,[16],89%
same,inhibition,[17],96%
same,inhibition,[18],100%
same,inhibition,[19],100%
same,inhibition,[20],47%
same,inhibition,[21],100%
same,inhibition,[22],100%
same,residual activity,[23],90%
same,inhibition,[24],74%
same,inhibition,[25],100%
same,residual activity,[26],99%
same,inhibition,[27],95%
same,inhibition,[28],84%
CCOc1cc(C(=O)N2CCC(N3CCN(C)CC3)CC2)ccc1Nc1ncc2c(n1)N(C1CCCC1)c1ccccc1C(=O)N2C,inhibition,[29],inactive
